Measurements: ChEMBL document CHEMBL4028864 (J Med Chem, 2017)
In brackets after ≈: the same amount, converted by molar mass.

How the values were obtained:
[1] = target: T1, Tyrosine-protein kinase JAK2 (Homo sapiens, UniProt O60674); test: Binding affinity to N-terminal His tagged human recombinant JAK2 (1014 to 1132 residues) expressed in Escherichia coli after 60 to 90 mins by LC/MS analysis; details: read-out: Kd(app)
[2] = target: T1, Tyrosine-protein kinase JAK2; test: Inhibition of wild type human JAK2 (A829 to G1132 residues) expressed in mammalian cells assessed as residual activity at 1 uM by KINOMEscan assay relative to control; assay type: cell-based
Jurkat = test: cells; assay type: functional, cell-based; details: Homo sapiens
MV4-11 = test: cells; assay type: functional, cell-based; details: Homo sapiens, MV4-11, 48 h
HL-60 = test: Antiproliferative activity against human HL60 cells; assay type: functional, cell-based
KMS-12-BM = test: Induction of apoptosis in human KMS-12-BM cells assessed as increase in cleaved PARP level at 1 to 6 uM after 24 hrs by immunoblotting analysis; assay type: functional, cell-based
Summary of the method: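 KMS-12-BM and MOLM-14 cells were treated for 24 h and then lysed. Cleaved PARP was detected by immunoblotting.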

Histone deacetylase 11 = Histone deacetylase 11 (Homo sapiens, UniProt Q96DB2); test: Inhibition of C-terminal His tagged human recombinant HDAC11 (1 to 347 residues) expressed in Baculovirus infected insect cells in presence of ATP
Summary of the method: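 HDAC enzyme inhibition was run by a contract laboratory.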

[3] = target: Inhibitor of nuclear factor kappa-B kinase subunit beta (Homo sapiens) (UniProt O14920); test: Inhibition of wild type human IKKbeta (M1 to S756 residues) expressed in mammalian cells assessed as residual activity at 1 uM by KINOMEscan assay relative to control; assay type: cell-based
[4] = Terminal half life in Wistar rat at 1 mg/kg, iv by LC-MS/MS analysis; assay type: ADME, organism-based; details: in vivo, read-out: beta t1/2 (converted)
Summary of the method: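 Wistar rats given a single 1 mg/kg iv dose. Plasma concentration–time profiles were plotted as mean ± SEM and sampled through 24 h postdose. Values were taken from the iv profile.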

[5] = Oral bioavailability in Wistar rat at 5 mg/kg administered via gavage by LC-MS/MS analysis; assay type: ADME, organism-based; details: in vivo
Summary of the method: (§1)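 Wistar rats given a single 5 mg/kg oral dose. Plasma concentration–time profiles were plotted as mean ± SEM and sampled through 24 h postdose.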

[6] = Tmax in Wistar rat at 5 mg/kg, po administered via gavage by LC-MS/MS analysis; assay type: ADME, organism-based; details: in vivo; summary of the method: as §1
PC-3 = test: cells; assay type: functional, cell-based; details: Homo sapiens, PC-3, 72 h
[7] = Cytotoxicity against human AC10 cells assessed as cell viability at 100 uM after 24 hrs by CellTiter-Glo assay relative to control; assay type: cell-based; details: read-out: Activity
Summary of the method: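 AC10 human cardiomyocytes seeded at 5000 cells/well the day before treatment. Cells were exposed for 24 h at 37 °C to a range of 0.315–100 μM final (0.5% DMSO). Viability was read by CellTiter-Glo luminescence.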

[8] = target: T2, Tyrosine-protein kinase JAK3 (Homo sapiens, UniProt P52333); test: Inhibition of wild type human JAK3 (I781 to S1124 residues) expressed in mammalian cells assessed as residual activity at 1 uM by KINOMEscan assay relative to control; assay type: cell-based; details: read-out: Activity
T2 sequence (P52333 whole entry): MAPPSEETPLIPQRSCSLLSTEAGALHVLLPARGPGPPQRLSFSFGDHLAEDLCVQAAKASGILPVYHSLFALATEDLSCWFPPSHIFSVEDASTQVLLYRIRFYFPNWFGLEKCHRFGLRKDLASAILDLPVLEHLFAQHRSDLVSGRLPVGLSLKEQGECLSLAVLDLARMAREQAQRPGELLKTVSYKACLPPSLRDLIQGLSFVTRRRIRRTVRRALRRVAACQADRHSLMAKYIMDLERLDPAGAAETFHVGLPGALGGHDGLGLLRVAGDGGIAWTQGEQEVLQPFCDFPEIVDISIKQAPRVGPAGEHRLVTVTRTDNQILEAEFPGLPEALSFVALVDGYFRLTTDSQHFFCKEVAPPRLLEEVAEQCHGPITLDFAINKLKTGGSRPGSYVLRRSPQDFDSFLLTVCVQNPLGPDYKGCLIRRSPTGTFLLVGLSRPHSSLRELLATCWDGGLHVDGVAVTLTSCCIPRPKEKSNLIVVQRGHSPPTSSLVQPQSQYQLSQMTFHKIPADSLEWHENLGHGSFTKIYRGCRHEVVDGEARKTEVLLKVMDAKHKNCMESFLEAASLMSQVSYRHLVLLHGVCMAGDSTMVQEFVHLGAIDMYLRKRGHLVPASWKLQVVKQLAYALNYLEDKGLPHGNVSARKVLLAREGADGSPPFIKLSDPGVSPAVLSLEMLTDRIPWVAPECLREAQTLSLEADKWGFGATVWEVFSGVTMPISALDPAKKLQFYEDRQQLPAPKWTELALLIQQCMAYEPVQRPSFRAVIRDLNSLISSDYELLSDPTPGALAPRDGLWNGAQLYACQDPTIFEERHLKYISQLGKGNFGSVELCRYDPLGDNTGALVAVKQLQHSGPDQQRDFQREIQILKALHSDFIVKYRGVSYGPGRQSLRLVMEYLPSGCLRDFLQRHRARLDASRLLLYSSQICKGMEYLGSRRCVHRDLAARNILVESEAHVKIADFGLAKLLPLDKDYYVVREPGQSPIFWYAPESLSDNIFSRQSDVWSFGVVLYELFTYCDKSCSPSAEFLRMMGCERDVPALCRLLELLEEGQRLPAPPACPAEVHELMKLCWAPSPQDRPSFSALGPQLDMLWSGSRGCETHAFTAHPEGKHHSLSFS

Plasma = test: Drug uptake in Wistar rat plasma at 5 mg/kg, po administered via gavage or 1 mg/kg, iv after 4 to 24 hrs by LC-MS/MS analysis; assay type: ADME, organism-based; details: in vivo
Summary of the method: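 Wistar rats dosed once at 5 mg/kg po or 1 mg/kg iv. Plasma levels were followed as mean ± SEM over 24 h postdose and checked against the limit of quantitation at each time point.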

[9] = Thermodynamic aqueous solubility of the compound at pH 7.4 after 3 hrs by UV absorbance based assay; assay type: physicochemical; details: read-out: Therm_solubility
Summary of the method: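 A 20 mM DMSO stock was diluted 1:100 into pH 7.4 PBS, then shaken at 250 rpm for 3 or 24 h at 22.5 ± 2.5 °C. The mixture was filtered and the filtrate diluted with acetonitrile/universal buffer. Absorbance was read at 310 nm against a 6.25–200 μM calibration curve, in triplicate.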

cells [10] = assay type: functional, cell-based; details: Homo sapiens, XG6, 48 h
[11] = target: T2, Tyrosine-protein kinase JAK3; test: Inhibition of human JAK3 using GEEEEYFELVKKKK as substrate in presence of [gamma-33P]-ATP
Summary of the method: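 Kinase inhibition was tested by radiometric "Hotspot" profiling at a contract laboratory with 10 μM ATP.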

cells [12] = assay type: functional, cell-based; details: Homo sapiens, NKYS, 48 h
[13] = AUC (0 to infinity) in Wistar rat at 5 mg/kg, po administered via gavage by LC-MS/MS analysis; assay type: ADME, organism-based; design: dose 5 mg/kg, time infinity, route oral; details: in vivo; summary of the method: as §1

T1 sequence (O60674 whole entry, the tested form may be a part): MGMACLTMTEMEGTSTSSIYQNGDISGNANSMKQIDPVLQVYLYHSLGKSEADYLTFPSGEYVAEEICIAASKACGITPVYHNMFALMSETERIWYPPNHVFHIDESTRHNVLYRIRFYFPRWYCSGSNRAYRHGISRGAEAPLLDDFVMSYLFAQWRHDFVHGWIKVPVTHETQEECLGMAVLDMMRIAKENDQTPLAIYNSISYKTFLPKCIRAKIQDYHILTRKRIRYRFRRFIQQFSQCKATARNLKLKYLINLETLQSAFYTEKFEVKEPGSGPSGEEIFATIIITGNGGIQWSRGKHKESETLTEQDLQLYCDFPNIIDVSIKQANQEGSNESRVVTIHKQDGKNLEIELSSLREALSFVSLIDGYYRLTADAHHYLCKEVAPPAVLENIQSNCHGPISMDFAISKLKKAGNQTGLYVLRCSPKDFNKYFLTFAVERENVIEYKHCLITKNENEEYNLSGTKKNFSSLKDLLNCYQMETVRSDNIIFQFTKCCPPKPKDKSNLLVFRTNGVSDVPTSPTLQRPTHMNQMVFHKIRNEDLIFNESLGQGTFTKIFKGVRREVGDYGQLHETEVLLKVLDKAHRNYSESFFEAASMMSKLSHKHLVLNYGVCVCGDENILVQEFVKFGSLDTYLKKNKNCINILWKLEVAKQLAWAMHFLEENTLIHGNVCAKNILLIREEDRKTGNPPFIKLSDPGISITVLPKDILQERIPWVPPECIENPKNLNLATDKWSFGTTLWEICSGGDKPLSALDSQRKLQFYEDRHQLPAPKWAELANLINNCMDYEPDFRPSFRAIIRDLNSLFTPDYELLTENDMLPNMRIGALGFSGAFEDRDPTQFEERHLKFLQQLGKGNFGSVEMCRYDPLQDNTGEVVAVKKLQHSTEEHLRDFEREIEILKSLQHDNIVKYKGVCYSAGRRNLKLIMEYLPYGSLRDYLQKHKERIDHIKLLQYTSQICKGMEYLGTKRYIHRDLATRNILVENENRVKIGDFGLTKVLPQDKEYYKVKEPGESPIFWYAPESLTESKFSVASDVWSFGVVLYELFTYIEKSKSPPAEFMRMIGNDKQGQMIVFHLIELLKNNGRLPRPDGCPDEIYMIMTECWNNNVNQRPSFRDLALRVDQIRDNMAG
Sequence of Inhibitor of nuclear factor kappa-B kinase subunit beta (Homo sapiens) (O14920 whole entry, the tested form may be a part): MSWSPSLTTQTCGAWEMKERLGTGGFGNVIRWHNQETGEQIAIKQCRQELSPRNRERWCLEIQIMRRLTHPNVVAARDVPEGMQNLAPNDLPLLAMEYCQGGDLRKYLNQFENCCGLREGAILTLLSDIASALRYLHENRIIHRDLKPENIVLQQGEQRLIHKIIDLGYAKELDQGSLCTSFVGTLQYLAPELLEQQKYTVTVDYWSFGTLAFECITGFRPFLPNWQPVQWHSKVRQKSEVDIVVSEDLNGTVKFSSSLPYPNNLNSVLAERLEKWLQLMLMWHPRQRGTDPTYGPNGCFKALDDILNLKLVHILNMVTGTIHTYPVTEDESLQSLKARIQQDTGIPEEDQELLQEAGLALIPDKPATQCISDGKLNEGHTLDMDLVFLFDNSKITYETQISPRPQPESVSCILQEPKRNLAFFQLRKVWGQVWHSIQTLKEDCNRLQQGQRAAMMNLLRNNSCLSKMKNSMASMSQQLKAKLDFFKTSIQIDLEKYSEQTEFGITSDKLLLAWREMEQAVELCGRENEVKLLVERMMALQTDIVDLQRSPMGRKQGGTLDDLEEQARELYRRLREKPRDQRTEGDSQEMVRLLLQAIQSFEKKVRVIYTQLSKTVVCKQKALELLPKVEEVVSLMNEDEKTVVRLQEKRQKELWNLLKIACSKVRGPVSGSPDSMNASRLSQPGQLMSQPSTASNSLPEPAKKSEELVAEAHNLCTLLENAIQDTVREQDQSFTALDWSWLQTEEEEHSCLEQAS
Sequence of Histone deacetylase 11 (Q96DB2 whole entry, the tested form may be a part): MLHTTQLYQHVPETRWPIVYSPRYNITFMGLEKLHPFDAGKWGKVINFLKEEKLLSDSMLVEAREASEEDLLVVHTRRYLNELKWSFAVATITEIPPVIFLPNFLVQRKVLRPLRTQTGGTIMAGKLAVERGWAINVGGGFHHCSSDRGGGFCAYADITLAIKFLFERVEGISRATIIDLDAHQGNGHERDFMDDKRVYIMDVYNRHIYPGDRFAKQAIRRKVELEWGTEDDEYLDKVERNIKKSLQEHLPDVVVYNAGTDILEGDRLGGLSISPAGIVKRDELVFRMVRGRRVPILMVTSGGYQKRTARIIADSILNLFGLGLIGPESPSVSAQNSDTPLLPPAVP

- Kd [1]: 5000 nM
- Activity [2]: 0%
- IC50 (Jurkat): 470 nM
- IC50 (MV4-11): 460 nM
- IC50 (HL-60): 7360 nM
- IC50 (Histone deacetylase 11): 31 nM
- Activity [3]: 30%
- half-life [4]: 21 min
- bioavailability [5]: 1.4%
- Tmax [6]: 4.98 min
- IC50 (PC-3): 2410 nM
- activity at 1 µM [8]: 0.75%
- Drug uptake (Plasma): Not Active
- solubility thermodynamic at 3 h [9]: 66.2 µg/mL (≈ 202 µM)
- IC50 (cells [10]): 2010 nM
- IC50 [11]: 569 nM
- IC50 (cells [12]): 450 nM
- AUC(0-inf) [13]: 12.3 ng·h/mL
Structure (SMILES): O=C(CCCCCCn1cc(-c2ncnc3[nH]ccc23)cn1)NO
- Activity (KMS-12-BM): Dose-dependent effect
- viability at 24 h, 100 µM [7]: 56%
